The text below walks through data of ChEMBL document CHEMBL4350958, “Rational Design of Short Peptide Variants by Using Kunitzin-RE, an Amphibian-Derived Bioactivity Peptide, for Acquired Potent Broad-Spectrum Antimicrobial and Improved Therapeutic Potential of Commensalism Coinfection of Pathogens” (J Med Chem, 2019).

A value given as a limit tells only on which side of the number the result lay.

Series [1] relates to Escherichia coli. Kind of series: Antibacterial activity against Escherichia coli UB1005 measured after 24 hrs. In kind it is functional. As to conditions: UB1005, 24 h. The essentials: (§1)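 Broth microdilution adapted from NCCLS. Mid-log bacteria were diluted in MHB to a final (0.5–1) × 10^5 CFU mL−1. Peptides were serially diluted in 0.2% BSA and mixed with an equal volume of cells. After 24 h at 37 °C, MIC was read at A492 as the lowest concentration inhibiting 95% of growth. At least three independent experiments, each with three technical replicates.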

A short description of series [2]: Antibacterial activity against Salmonella pullorum ATCC 7913 measured after 24 hrs. In kind it is functional, Salmonella enterica subsp. enterica serovar Pullorum. The note with it: Salmonella enterica, ATCC 7913, 24 h. The essentials: as §1
For series [3], the system named is Escherichia coli. The experiment in a line: Antibacterial activity against Escherichia coli ATCC 25922 measured after 24 hrs. As to conditions: ATCC 25922, 24 h. Type of series: functional. In a few lines:
as §1

Series [4] deals with Staphylococcus aureus. The experiment in a line: Antibacterial activity against Staphylococcus aureus ATCC 29213 measured after 18 to 24 hrs in presence of CaCl2. In kind it is functional.
Series [5] in a line: Therapeutic index, ratio of MHC10 for hemolytic activity in human RBC to MIC95 against Candida tropicalis cgmcc2.1975. As to conditions: human red blood cells (erythrocytes), read-out: TI. In kind it is toxicity. In a few lines: (§2)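 Therapeutic index = MHC divided by MIC. MHC is the lowest concentration giving >10% lysis of human RBC (1 h, 37 °C, 1-128 µM, A576). MIC is 95% growth inhibition by broth microdilution: bacteria in MHB 24 h at 37 °C; Candida in MOPS-buffered RPMI 1640 at (0.5–1) × 10^3 CFU mL−1, 48 h at 28 °C.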

The nature of series [6]: Therapeutic index, ratio of MHC10 for hemolytic activity in human RBC to MIC95 against Staphylococcus epidermidis ATCC 12228. In kind it is toxicity. As to conditions: human red blood cells (erythrocytes), read-out: TI. In a few lines:
as §2

Series [7] deals with Escherichia coli. The experiment in a line: Antibacterial activity against Escherichia coli ATCC 25922 measured after 18 to 24 hrs in presence of MgCl2. In kind it is functional.
Series [8] has as its system Staphylococcus aureus. Kind of series: Antibacterial activity against Staphylococcus aureus ATCC 29213 measured after 18 to 24 hrs in presence of NaCl. In kind it is functional.
In series [9] the test system is Staphylococcus aureus. The experiment in a line: Antibacterial activity against methicillin-resistant Staphylococcus aureus ATCC 43300 measured after 24 hrs. The note with it: ATCC 43300, 24 h. Type of series: functional. In a few lines:
(§3)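 Broth microdilution modified from NCCLS. Mid-log bacteria at (0.5–1) × 10^5 CFU mL−1 in MHB, mixed with peptides serially diluted in 0.2% BSA. Incubated 24 h at 37 °C, read at A492. MIC taken as lowest concentration giving 95% growth inhibition. At least three independent experiments, each with three technical replicates.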

A short description of series [10]: Cytotoxicity against mouse RAW264.7 cells assessed as cell viability at 2 to 64 uM measured after 18 to 24 hrs by MTT assay relative to control. In kind it is cell-based. As to conditions: RAW264.7 cells, read-out: Activity. In a few lines: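 MTT assay: RAW264.7 cells seeded at 1.0–2.0×10^4 per well and exposed to peptide (2–64 µM) for 18–24 h at 37 °C in 5% CO2. MTT (0.5 mg/mL) added for 4 h, formazan dissolved in DMSO, read at 570 nm. At least three independent experiments with triplicate wells.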
For orientation: Formazan colour is commonly taken as a measure of viable cells.

Series [11] concerns Staphylococcus aureus. Kind of series: Antibacterial activity against Staphylococcus aureus ATCC 29213 measured after 24 hrs. Type of series: functional. The note with it: ATCC 29213, 24 h. The essentials:
as §3

Series [12] relates to Staphylococcus epidermidis. Kind of series: Antibacterial activity against Staphylococcus epidermidis ATCC 12228 measured after 24 hrs. As to conditions: ATCC 12228, 24 h. In kind it is functional. The essentials: as §1
Series [13] is described as follows: Therapeutic index, ratio of MHC10 for hemolytic activity in human RBC to MIC95 against Staphylococcus aureus ATCC 29213. Type of series: toxicity. As to conditions: human red blood cells (erythrocytes), read-out: TI. In a few lines:
as §2

For series [14], the system named is Candida albicans. Kind of series: Antifungal activity against Candida albicans cgmcc2.2086 measured after 48 hrs in presence of MgCl by broth microdilution method. The note with it: cgmcc2.2086, 48 h. In kind it is functional. (Dilution methods test growth across graded concentrations, often in twofold steps.)
Series [15] has as its system Candida albicans. The experiment in a line: Antifungal activity against Candida albicans cgmcc2.2086 measured after 48 hrs by broth microdilution method. In kind it is functional. The note with it: cgmcc2.2086, 48 h. In a few lines:
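Modified CLSI M27-A2 microdilution. Yeast colonies were diluted in MOPS-buffered RPMI 1640 to a final (0.5–1) × 10^3 CFU mL−1 and mixed with an equal volume of peptide serially diluted in 0.2% BSA. After 48 h at 28 °C, MIC was read at A492 as the lowest concentration inhibiting 95% of growth. At least three independent experiments, each with three technical replicates.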

Series [16] is described as follows: Therapeutic index, ratio of MHC10 for hemolytic activity in human RBC to MIC95 against methicillin-resistant Staphylococcus aureus ATCC 43300. In kind it is toxicity. As to conditions: human red blood cells (erythrocytes), read-out: TI. In a few lines: as §2
For series [17], the system named is Escherichia coli. Kind of series: Antibacterial activity against Escherichia coli ATCC 25922 measured after 18 to 24 hrs in presence of CaCl2. In kind it is functional.
The test system of series [18] is Salmonella typhimurium. Kind of series: Bactericidal activity against Salmonella typhimurium ATCC 14028 incubated for 24 hrs followed by replating on agar plate and measured after overnight incubation. Type of series: functional, Salmonella enterica subsp. enterica serovar Typhimurium. The note with it: Salmonella enterica, ATCC 14028, 24 h; read-out: MBC>99.9. In a few lines: (§4)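 Mid-log bacteria diluted in MHB to (0.5–1) × 10^5 CFU/mL and mixed 1:1 with peptide serially diluted in 0.2% BSA. After 24 h at 37 °C, 50 μL of each mixture was plated on agar and incubated overnight. MBC taken as the lowest concentration killing >99.9% of cells. At least three independent experiments, each with three technical replicates.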

Series [19] has as its system Salmonella typhimurium. The experiment in a line: Bactericidal activity against Salmonella typhimurium C7731 incubated for 24 hrs followed by replating on agar plate and measured after overnight incubation. The note with it: Salmonella enterica, C7731, 24 h; read-out: MBC>99.9. In kind it is functional, Salmonella enterica subsp. enterica serovar Typhimurium. The essentials:
as §4

Series [20] can be described thus: Bactericidal activity against Salmonella pullorum ATCC 7913 incubated for 24 hrs followed by replating on agar plate and measured after overnight incubation. The note with it: Salmonella enterica, ATCC 7913, 24 h; read-out: MBC>99.9. In kind it is functional, Salmonella enterica subsp. enterica serovar Pullorum. In a few lines: as §4
Series [21] relates to Escherichia coli. The experiment in a line: Bactericidal activity against Escherichia coli K99 incubated for 24 hrs followed by replating on agar plate and measured after overnight incubation. The note with it: K99, 24 h, read-out: MBC>99.9. In kind it is functional. In a few lines: as §4

For H-AAKIILNPKFR-NH2, the MIC95 in series [1], in series [2], in series [3], in series [4], in series [7] and in series [8] was greater than 128 µM throughout. The MIC95 in series [9], in [11], in series [12], in [14], in [15] and in [17] was greater than 128 µM in each case. Further, the selectivity ratio in [5], in series [6], in [13] and in [16] was 2 throughout. For the same substance, the viability at up to 64 µM in series [10] fell in the range of 90 to 100%.

With H-AARIILRNRFR-NH2, the minimum bactericidal concentration (MBC) was 64 µM in [18], 128 µM in series [19], 32 µM in series [20] and 32 µM in [21]. Also, the MIC95 in series [1] is 16 µM; in series [2], 16 µM; in series [3], 32 µM; in series [4], greater than 128 µM; in [7] it was 128 µM; in series [8] it was greater than 128 µM. Also, the MIC95 in series [9], in series [11], in series [12], in series [14], in [15] and in series [17] was greater than 128 µM each time. Moreover, the selectivity ratio in series [5], in series [6], in [13] and in series [16] was 2 in each case. Also, the viability at up to 64 µM in [10] lay in the range of 90 to 100%.

Consider H-AARIILRPRFR-NH2, for which the MBC came out at 32 µM in [18], 32 µM in series [19], 64 µM in series [20] and 32 µM in series [21]. Moreover, the MIC95 in [1] was 8 µM; in series [2], 16 µM; in series [3] it was 16 µM; in series [4], greater than 128 µM; in [7], 64 µM; in series [8] it was greater than 128 µM. Besides, the MIC95 in [9] was greater than 128 µM; in series [11], greater than 128 µM; in series [12], greater than 128 µM; in [14], greater than 128 µM; in series [15], greater than 128 µM; in [17], 128 µM. Besides, the selectivity ratio in series [5], in series [6], in [13] and in series [16] was 2 each time. Also, the viability at up to 64 µM in series [10] lay within 90 to 100%.

Consider H-AARIILRDRFR-NH2, for which the MIC95 is greater than 128 µM in series [1]; greater than 128 µM in [2]; no less than 128 µM in series [3]; greater than 128 µM in series [4]; greater than 128 µM in series [7]; greater than 128 µM in series [8]. The MIC95 in series [9], in series [11], in series [12], in [14], in series [15] and in series [17] was greater than 128 µM throughout. Moreover, the selectivity ratio in series [5], in series [6], in series [13] and in [16] was 2 each time. The viability at up to 64 µM in series [10] was in the range of 90 to 100%.

By MBC is commonly meant the smallest concentration meeting the test's criterion for killing.
